Compound activity as filed in PubChem.
M5 PAM – positive allosteric modulators of human muscarinic M5 receptor; P08912; activation, % at 3 µM; CHO-K1 hM5, Fluo-8 calcium, ACh EC20 PAM; 0% = ACh EC20, 100% = ACh EC100; AID 624038; hit rate 0.3% among 360,000;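 active = activation above the run cutoff, the mean activation of all test compounds plus 3 SD, cut at about 18% in these data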
Target sequence (P08912 whole entry, looked up): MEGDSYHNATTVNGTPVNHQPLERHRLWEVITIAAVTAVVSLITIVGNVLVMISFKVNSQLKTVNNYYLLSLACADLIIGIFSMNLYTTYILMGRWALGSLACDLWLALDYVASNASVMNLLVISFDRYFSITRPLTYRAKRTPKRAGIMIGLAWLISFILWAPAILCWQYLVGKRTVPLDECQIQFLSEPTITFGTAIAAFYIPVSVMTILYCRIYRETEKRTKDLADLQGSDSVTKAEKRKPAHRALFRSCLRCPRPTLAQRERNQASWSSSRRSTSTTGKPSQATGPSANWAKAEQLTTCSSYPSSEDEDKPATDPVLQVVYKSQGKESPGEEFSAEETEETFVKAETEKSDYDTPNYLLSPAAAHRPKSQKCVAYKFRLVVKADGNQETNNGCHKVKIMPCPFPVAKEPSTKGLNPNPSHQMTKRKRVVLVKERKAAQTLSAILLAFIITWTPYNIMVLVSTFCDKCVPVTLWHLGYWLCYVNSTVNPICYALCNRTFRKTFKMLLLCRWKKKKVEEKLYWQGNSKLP
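System: CHO-K1 hM5 cells. Reagent: acetylcholine, EC20 level. Compound dosing: single dose, 3 µM nominal final test concentration. Timing: Post-acetylcholine fluorescence recording 140 s. Detection: Fluo-8 calcium fluorescence. Read-out: % activation, ACh-normalized. Benchmarks: ACh EC20 and EC100 wells. Repeats: singlicate, one well per test compound.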
CHRM4 agonist – agonists of human muscarinic M4 receptor (CHRM4). P08173. CHO-K1 hM4/Gqi5, Fluo-8 calcium fluorescence; vehicle 0%, full acetylcholine response 100%. activation, % at 3 µM. hit rate 0.14% among 360,000;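 active = activation above the run mean over all test wells plus 3 SD, cut at about 32% in these data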;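 also: peak over basal fluorescence ratio per well then scaled between controls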
CHRM4 PAM – potentiates acetylcholine response at human M4 receptor | hit rate 0.4% among 360,000 | P08173 | activation, % at 3 µM | CHO-K1 hM4/Gqi5, Fluo-8 calcium fluorescence, ACh EC20; 0% = ACh EC20, 100% = maximal ACh;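 active = activation above its plate's cutoff, the mean activation of sample wells plus 3 SD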
CHRM4 antagonist – antagonists of human muscarinic M4 receptor (CHRM4); P08173; CHO-hM4 cells, ACh EC80, Fluo-8 calcium fluorescence; inhibition, % at 3 µM; hit rate 0.73% among 360,000; AID 624125;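 active = inhibition above its plate's cutoff, the mean inhibition of sample wells plus 3 SD, cut at about 27% in these data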
CHRM5 antagonist – CHRM5 antagonism in calcium assay | P08912 | CHO-hM5 cells, Fluo-8 calcium fluorescence, ACh EC80 | inhibition, % at 3 µM | hit rate 0.59% among 360,000;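 active = inhibition above a per-plate cutoff, the mean of that plate's test compounds plus 3 SD, cut at about 27% in these data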
CHRM5 agonist – CHRM5 agonism in calcium assay; P08912; hit rate 0.19% among 360,000; activation, % at 3 µM; CHO-K1 hM5 cells, Fluo-8 calcium fluorescence; 0% DMSO wells, 100% maximal acetylcholine response;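 active = activation above the run's mean over test compounds plus 3 SD, cut at about 23% in these data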;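 also: signal is peak over basal fluorescence ratio across the kinetic read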
Large screens that a line does not name were inactive. In the library only some 1.9% were active in any assay of this set; here they are far more common.

CN(C(=O)CN1CCN(c2cnn(-c3ccccc3)c(=O)c2Cl)CC1)C1CCS(=O)(=O)C1 (stereo not drawn)	none
CCn1c(SC(C)C(=O)NCC2CCCO2)nc2ccccc21 (stereo not drawn)	none
CNC(=S)NC1CC2CCCC(C1)N2Cc1ccc(C)cc1 (stereo not drawn)	M5 PAM 28
COCCn1c(SCC(=O)NCc2ccccc2)nnc1-c1ccco1	CHRM4 PAM 18
Cc1cccc(OCc2nc(C#N)c(N3CC(C)CC(C)C3)o2)c1 (stereo not drawn)	none
COc1ccc(C2C(C(=O)NCc3ccco3)CCC(=O)N2c2ccc(OC)cc2)cc1 (stereo not drawn)	M5 PAM 46
C=CCn1c(O)c2ccc(C(=O)N=NC(=O)COc3ccccc3F)cc2c1O	none
COc1ccccc1N1C(=O)C2C(C(=O)c3ccccc3)=NN(c3ccc(C)cc3)C2C1=O (stereo not drawn)	none
Cc1nccc(-c2sc(-c3cccs3)nc2C)n1	CHRM4 PAM 68.7
COc1ccc(CCNC(=O)c2ccc(CN3CCC(Cc4ccccc4)CC3)cc2)cc1	none
Cc1cc(C)c(C(=O)N(C)C2CCCN(Cc3ccccc3F)C2)o1 (stereo not drawn)	none
Cc1nccn1-c1c2c(c(C#N)c3nc4ccccc4n13)CCCC2	none
O=[N+]([O-])c1cc(S(=O)(=O)NCCCN2CCOCC2)ccc1Cl	none
COc1ccc(CNC(=O)CSc2nnc(NC(=O)c3ccccc3F)s2)cc1	none
Brc1ccc(-c2c[n+]3c(n2-c2ccccc2)SCC3)cc1	CHRM4 antagonist 54
O=C1CC(=C(c2ccccc2)c2ccccc2)C(=O)N1CCCCN1CCN(c2ccccc2)CC1	CHRM4 antagonist 34
Cc1sc2ncnc(N3CCC(C(=O)Nc4ccc(Cl)cc4Cl)CC3)c2c1C	CHRM4 PAM 38
FC(F)(F)c1cccc(CC2CN(Cc3ccccc3)Cc3ccccc3N2c2cc(Cl)cc(Cl)c2)c1 (stereo not drawn)	none
CCCCCCCCC[n+]1cccc2c3ccccc3ccc21	CHRM4 antagonist 70, CHRM5 antagonist 41
O=C(NCc1ccccc1)NCC12CC3CC(CC(C3)C1)C2	none
CCN1CCN(c2ccc(NC(=O)COc3ccccc3Cl)cc2)CC1	none
CCN(CC)S(=O)(=O)c1ccc(Cl)c(C(=O)Nc2ccc(Cl)cc2[N+](=O)[O-])c1	CHRM5 antagonist 30
O=C1N[C@@H](c2ccccc2)COC(=O)[C@H](Cc2ccc(F)cc2)C/C=C\C[C@H]1CC(=O)N(CCO)Cc1ccccc1	M5 PAM 18
Cc1cccc(OCc2nc(C#N)c(N3CCCC3)o2)c1	M5 PAM 21
O=C(O)CP(=O)(c1ccccc1)c1ccccc1	CHRM4 PAM 22
CC(=O)NC(=S)Nc1ccc(NC(=S)NC(=O)/C=C/c2ccco2)cc1	CHRM4 PAM 34, CHRM5 agonist 25
CCNc1ccc2noc3c2c1C(=O)c1ccccc1-3	CHRM4 agonist 46, CHRM5 antagonist 38, CHRM5 agonist 37
CCC1CCCCN1CCCNC(=O)Cn1ncc2c(C)n(Cc3ccccc3Cl)c(C)c2c1=O (stereo not drawn)	CHRM4 antagonist 28
Cn1ccc2c(-c3ccc4c(c3)OCCO4)cc3c(c21)C1CCC3O1 (stereo not drawn)	none
Cc1ccccc1N1CCN(C2CCCN(C(=O)CCC3(C)CC3)C2)CC1 (stereo not drawn)	none
CCNC1=C(Cl)C(=O)c2ccccc2C1=O	none
O=C(Nc1ccc(N2CCOCC2)cc1)c1csc([C@@H]2C[C@H](O)[C@@H](CO)O2)n1	none
CN(C)C(CNC(=O)c1cc(S(=O)(=O)N2CCOCC2)ccc1Cl)c1cccs1 (stereo not drawn)	none
COc1ccc(NC(=O)C2CCCC2)cc1S(=O)(=O)N1CCOCC1	none
COc1ccc(NC(=O)CSC2=C(C#N)C(c3ccco3)C3=C(CCCC3=O)N2)c(OC)c1 (stereo not drawn)	CHRM5 antagonist 42
CCOC(=O)[C@H]1[C@H]2COc3ccc(Br)cc3[C@H]2N2C(=O)CN(Cc3ccc(Cl)cc3)C(=O)[C@@]12C	none
O=C1CC(N(O)c2ccccc2)C(=O)N1c1cc(Cl)cc(Cl)c1 (stereo not drawn)	CHRM5 agonist 30
CC(C)NC(=O)C1(C)CSCC(=O)N1C1CCN(Cc2ccccc2)CC1 (stereo not drawn)	none
Cc1ccccc1CC(=O)Nc1ccc(S(=O)(=O)N2CCN(C)CC2)cc1	none
COc1ccc(N(CC(=O)NCc2cccs2)S(=O)(=O)c2cccc(C)c2)cc1	none
O=C(Nc1nc(-c2ccc3ccccc3c2)cs1)c1ccc(N2C(=O)CCC2=O)cc1	none
Fc1ccc2nc(C3CCCCN3Cc3nc(CC4CC4)no3)[nH]c2c1 (stereo not drawn)	M5 PAM 27
CCCC1C(=O)Nc2ccccc2N1C(=O)c1cccc(C)c1 (stereo not drawn)	CHRM4 antagonist 45, CHRM5 antagonist 29
Cc1ccc(CNC(=O)Cn2nnc(C(=O)Nc3cc(C)ccc3C)c2N)cc1	none
CC(=O)N1N=C(c2ccc(C)cc2)OC1c1ccc(Br)cc1 (stereo not drawn)	none
Cc1cc([N+](=O)[O-])ccc1-c1ccc(/C=N/NC(=O)c2ccc(Br)o2)o1	CHRM5 agonist 246
CC(C)COc1ccc(-c2nnc(-c3ccncc3)o2)cc1	none
Cc1ccc(C(=O)/C=C/Nc2cccc(O)c2)cc1	M5 PAM 35
CC(C)Cn1c(C23CC4CC(CC(C4)C2)C3)n[nH]c1=S	CHRM4 antagonist 27
O=C(NCCCN1CCOCC1)NC1CCCCC1	none
Cc1cc(/C=C2/SC(=S)N(c3cccc(C(F)(F)F)c3)C2=O)c(C)n1-c1cccnc1	CHRM4 antagonist 39
CC(C)CN(C(=O)c1cccc(S(=O)(=O)N2CCN(c3ccc(F)cc3)CC2)c1)C1CCS(=O)(=O)C1 (stereo not drawn)	none
CN(C)c1ccc(/C=C2\SC(=S)N(Nc3ncc(C(F)(F)F)cc3Cl)C2=O)cc1	CHRM4 antagonist 35, CHRM5 antagonist 31
Cc1c(O)c(S(=O)c2ccccc2)c(=O)n(-c2ccccc2)c1-c1ccccc1 (stereo not drawn)	none
CC(C)Cc1nnc(NS(=O)(=O)c2ccc(Cl)cc2)s1	CHRM4 PAM 16
